pIC50: −log10 of the molar value.
Molecular target: T1, Endothelin receptor type B (Sus scrofa, UniProt P35463)
T1 sequence (P35463 whole entry): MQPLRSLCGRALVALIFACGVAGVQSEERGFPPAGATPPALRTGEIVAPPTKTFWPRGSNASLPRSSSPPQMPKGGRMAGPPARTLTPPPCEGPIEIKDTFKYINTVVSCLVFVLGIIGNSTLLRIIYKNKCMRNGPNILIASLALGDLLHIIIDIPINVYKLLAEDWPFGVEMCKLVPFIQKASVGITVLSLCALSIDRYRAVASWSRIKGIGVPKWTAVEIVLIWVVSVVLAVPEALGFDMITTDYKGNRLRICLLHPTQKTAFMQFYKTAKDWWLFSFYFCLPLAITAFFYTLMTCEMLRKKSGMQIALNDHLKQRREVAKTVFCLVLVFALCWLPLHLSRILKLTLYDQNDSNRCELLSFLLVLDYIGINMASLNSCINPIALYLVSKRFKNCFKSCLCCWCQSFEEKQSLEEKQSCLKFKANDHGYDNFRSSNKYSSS
Test: Binding affinity to endothelin B receptor measured by inhibition of [125I]ET-3 binding recombinant pig ET-B receptor expressed in COS-7 cells
Format: cell-based
Summary of the method: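 COS cells transfected with porcine ETB cDNA, in Hank's solution with 20 mM HEPES and protease inhibitors. Stopped by filtration on GF/C filters presoaked in 1% polyethylenimine, washed with 50 mM Tris-HCl pH 7.4, then counted. Nonspecific binding taken with 0.1 μM ET-3.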

Structure (SMILES)	pIC50
CCCCOc1ccc2c(c1)C(c1ccc3c(c1)OCO3)=C(C(=O)O)C(c1cc(OC)ccc1OC)O2 (stereo unspecified)	5.80
COc1ccc(C2=C(C(=O)O)C(c3ccc4c(c3)OCO4)Oc3ccc(OCc4ccccc4)cc32)cc1 (stereo unspecified)	6.10
CCCCOC1=C(C(=O)O)C(c2ccc3c(c2)OCO3)Oc2ccc(OC)cc21 (stereo unspecified)	5.64
CC(C)Oc1ccc2c(c1)C(c1ccc3c(c1)OCO3)=C(C(=O)O)C(c1ccc(C(C)C)cc1)O2 (stereo unspecified)	5.57
CCCOc1ccc2c(c1)OC(c1ccc3c(c1)OCO3)C(C(=O)O)=C2c1ccc(OC)cc1 (stereo unspecified)	5.64
CCCOc1cccc2c1C(c1ccc(OC)cc1)=C(C(=O)O)C(c1ccc3c(c1)OCO3)O2 (stereo unspecified)	5.74
COc1ccc(C2=C(C(=O)O)C(c3ccc4c(c3)OCO4)Oc3ccccc32)cc1 (stereo unspecified)	5.85
CCCCOC1=C(C(=O)O)C(c2ccc3c(c2)OCO3)Oc2cc(OCCC)ccc21 (stereo unspecified)	5.55
CC(C)Oc1ccc2c(c1)C=C(C(=O)O)[C@H](c1ccc3c(c1)OCO3)O2	< 4.00
O=C(O)C1=Cc2ccccc2OC1c1ccc2c(c1)OCO2 (stereo unspecified)	< 4.00
COC1=C(C(=O)O)[C@@H](c2ccc3c(c2)OCO3)Oc2ccc(OC(C)C)cc21	5.46
O=C(O)C1=C(c2ccc(Cl)cc2)c2ccccc2OC1c1ccc2c(c1)OCO2 (stereo unspecified)	5.24
CC(C)Oc1ccc2c(c1)C(OCCCC#N)=C(C(=O)O)C(c1ccc3c(c1)OCO3)O2 (stereo unspecified)	5.24
COc1ccccc1C1=C(C(=O)O)C(c2ccc3c(c2)OCO3)Oc2ccc(OC(C)C)cc21 (stereo unspecified)	5.46
O=C(O)C1=C(c2ccccc2)c2ccccc2OC1c1ccc2c(c1)OCO2 (stereo unspecified)	< 4.00
CCCCCCCCCCOC1=C(C(=O)O)C(c2ccc3c(c2)OCO3)Oc2ccc(OC(C)C)cc21 (stereo unspecified)	5.12
CCCCOc1ccc2c(c1)C(c1ccc3c(c1)OCO3)=C(C(=O)O)C(c1ccc(OC3CCCC3)cc1)O2 (stereo unspecified)	5.66
CCOC1=C(C(=O)O)C(c2ccc3c(c2)OCO3)Oc2ccccc21 (stereo unspecified)	4.82
COc1ccc(C2=C(C(=O)O)C(c3ccc4c(c3)OCO4)Oc3c(OC)cccc32)cc1 (stereo unspecified)	5.40
CC(C)Oc1ccc2c(c1)C(Cl)=C(C(=O)O)C(c1ccc3c(c1)OCO3)O2 (stereo unspecified)	5.14

Now those with a higher pIC50, led by results:

pIC50	Structure (SMILES)
6.12	CC(C)Oc1ccc2c(c1)C(c1ccc(C(C)C)cc1)=C(C(=O)O)C(c1ccc3c(c1)OCO3)O2 (stereo unspecified)
6.15	O=C(O)C1=C(c2ccc3c(c2)OCO3)c2ccccc2OC1c1ccc2c(c1)OCO2 (stereo unspecified)
6.28	CCCCOC1=C(C(=O)O)C(c2ccc3c(c2)OCO3)Oc2ccc(OCCC)cc21 (stereo unspecified)
6.33	COc1cccc(C2=C(C(=O)O)C(c3ccc4c(c3)OCO4)Oc3ccc(OC(C)C)cc32)c1 (stereo unspecified)
6.39	CCCCCCCOC1=C(C(=O)O)C(c2ccc3c(c2)OCO3)Oc2ccc(OC(C)C)cc21 (stereo unspecified)
6.40	CCCCC1=C(C(=O)O)[C@@H](c2ccc3c(c2)OCO3)Oc2ccc(OC(C)C)cc21
6.40	CCOc1ccc2c(c1)C(c1ccc(OC)cc1)=C(C(=O)O)C(c1ccc3c(c1)OCO3)O2 (stereo unspecified)
6.77	CC(C)Oc1ccc2c(c1)C(c1ccc3c(c1)OCO3)=C(C(=O)O)C(c1ccc3c(c1)OCO3)O2 (stereo unspecified)
6.80	CCCCOc1ccc2c(c1)C(c1ccc3c(c1)OCO3)=C(C(=O)O)C(c1cccc(OC)c1)O2 (stereo unspecified)
6.89	CCCCOc1ccc2c(c1)C(c1ccc(OC)cc1)=C(C(=O)O)C(c1ccc3c(c1)OCO3)O2 (stereo unspecified)
7.10	CCCOc1ccc2c(c1)C(c1ccc3c(c1)OCO3)=C(C(=O)O)C(c1ccc3c(c1)OCO3)O2 (stereo unspecified)
7.14	CCCOc1ccc2c(c1)C(c1ccc3c(c1)OCO3)=C(C(=O)O)C(c1ccc(OC)cc1)O2 (stereo unspecified)

Tested on: not listed separately
Test: Ratio of inhibitory concentrations at ET-B receptor relative to that of ET-A receptor

Structure (SMILES)	Ratio
COc1ccc(C2=C(C(=O)O)C(c3ccc4c(c3)OCO4)Oc3ccc(OCc4ccccc4)cc32)cc1 (stereo unspecified)	13
CCCCOC1=C(C(=O)O)C(c2ccc3c(c2)OCO3)Oc2ccc(OC)cc21 (stereo unspecified)	9.2
CCCOc1ccc2c(c1)OC(c1ccc3c(c1)OCO3)C(C(=O)O)=C2c1ccc(OC)cc1 (stereo unspecified)	2.4
CCCOc1cccc2c1C(c1ccc(OC)cc1)=C(C(=O)O)C(c1ccc3c(c1)OCO3)O2 (stereo unspecified)	1.5
COc1ccc(C2=C(C(=O)O)C(c3ccc4c(c3)OCO4)Oc3ccccc32)cc1 (stereo unspecified)	16
CC(C)Oc1ccc2c(c1)C=C(C(=O)O)[C@H](c1ccc3c(c1)OCO3)O2	> 60
COC1=C(C(=O)O)[C@@H](c2ccc3c(c2)OCO3)Oc2ccc(OC(C)C)cc21	670

Other lines, results leading:

Ratio	Structure (SMILES)
260	CCCCOC1=C(C(=O)O)C(c2ccc3c(c2)OCO3)Oc2ccc(OCCC)cc21 (stereo unspecified)
950	CCCCC1=C(C(=O)O)[C@@H](c2ccc3c(c2)OCO3)Oc2ccc(OC(C)C)cc21
110	CCOc1ccc2c(c1)C(c1ccc(OC)cc1)=C(C(=O)O)C(c1ccc3c(c1)OCO3)O2 (stereo unspecified)
7.6	CCCCOc1ccc2c(c1)C(c1ccc(OC)cc1)=C(C(=O)O)C(c1ccc3c(c1)OCO3)O2 (stereo unspecified)

Molecular target: T2, Endothelin-1 receptor (Rattus norvegicus, UniProt P26684)
T2 sequence (P26684 whole entry): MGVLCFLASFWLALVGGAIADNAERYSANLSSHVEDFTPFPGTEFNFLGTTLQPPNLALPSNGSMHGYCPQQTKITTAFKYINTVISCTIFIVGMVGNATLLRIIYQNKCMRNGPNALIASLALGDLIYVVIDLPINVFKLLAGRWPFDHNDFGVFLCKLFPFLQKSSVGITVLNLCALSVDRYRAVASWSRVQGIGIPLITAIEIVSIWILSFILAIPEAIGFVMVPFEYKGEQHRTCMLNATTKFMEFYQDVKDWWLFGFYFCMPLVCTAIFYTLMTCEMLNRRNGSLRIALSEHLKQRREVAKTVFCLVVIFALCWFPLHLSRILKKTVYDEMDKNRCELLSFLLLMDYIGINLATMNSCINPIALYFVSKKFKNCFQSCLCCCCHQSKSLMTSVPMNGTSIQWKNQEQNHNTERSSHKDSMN
Test: Binding affinity for endothelin A receptor by inhibition of [125I]ET1 binding in rat aorta smooth muscle cells
Format: tissue-based

Structure (SMILES)	pIC50
CCCCOc1ccc2c(c1)C(c1ccc3c(c1)OCO3)=C(C(=O)O)C(c1cc(OC)ccc1OC)O2 (stereo unspecified)	6.80
COc1ccc(C2=C(C(=O)O)C(c3ccc4c(c3)OCO4)Oc3ccc(OCc4ccccc4)cc32)cc1 (stereo unspecified)	7.21
CCCCOC1=C(C(=O)O)C(c2ccc3c(c2)OCO3)Oc2ccc(OC)cc21 (stereo unspecified)	6.60
CCCOc1ccc2c(c1)OC(c1ccc3c(c1)OCO3)C(C(=O)O)=C2c1ccc(OC)cc1 (stereo unspecified)	6.01
CCCOc1cccc2c1C(c1ccc(OC)cc1)=C(C(=O)O)C(c1ccc3c(c1)OCO3)O2 (stereo unspecified)	5.92
COc1ccc(C2=C(C(=O)O)C(c3ccc4c(c3)OCO4)Oc3ccccc32)cc1 (stereo unspecified)	7.07
O=C(O)C1=Cc2ccccc2OC1c1ccc2c(c1)OCO2 (stereo unspecified)	4.17
COC1=C(C(=O)O)[C@@H](c2ccc3c(c2)OCO3)Oc2ccc(OC(C)C)cc21	8.28
O=C(O)C1=C(c2ccc(Cl)cc2)c2ccccc2OC1c1ccc2c(c1)OCO2 (stereo unspecified)	6.10
CC(C)Oc1ccc2c(c1)C(OCCCC#N)=C(C(=O)O)C(c1ccc3c(c1)OCO3)O2 (stereo unspecified)	8.17
COc1ccccc1C1=C(C(=O)O)C(c2ccc3c(c2)OCO3)Oc2ccc(OC(C)C)cc21 (stereo unspecified)	8.52
O=C(O)C1=C(c2ccccc2)c2ccccc2OC1c1ccc2c(c1)OCO2 (stereo unspecified)	6.11
CCCCCCCCCCOC1=C(C(=O)O)C(c2ccc3c(c2)OCO3)Oc2ccc(OC(C)C)cc21 (stereo unspecified)	6.89
CCCCOc1ccc2c(c1)C(c1ccc3c(c1)OCO3)=C(C(=O)O)C(c1ccc(OC3CCCC3)cc1)O2 (stereo unspecified)	5.32
CCOC1=C(C(=O)O)C(c2ccc3c(c2)OCO3)Oc2ccccc21 (stereo unspecified)	6.54
CC(C)Oc1ccc2c(c1)C(Cl)=C(C(=O)O)C(c1ccc3c(c1)OCO3)O2 (stereo unspecified)	7.92

Second part, the molecule after the results:

pIC50	Structure (SMILES)
8.31	CC(C)Oc1ccc2c(c1)C(c1ccc(C(C)C)cc1)=C(C(=O)O)C(c1ccc3c(c1)OCO3)O2 (stereo unspecified)
6.46	O=C(O)C1=C(c2ccc3c(c2)OCO3)c2ccccc2OC1c1ccc2c(c1)OCO2 (stereo unspecified)
8.70	CCCCOC1=C(C(=O)O)C(c2ccc3c(c2)OCO3)Oc2ccc(OCCC)cc21 (stereo unspecified)
8.80	COc1cccc(C2=C(C(=O)O)C(c3ccc4c(c3)OCO4)Oc3ccc(OC(C)C)cc32)c1 (stereo unspecified)
8.33	CCCCCCCOC1=C(C(=O)O)C(c2ccc3c(c2)OCO3)Oc2ccc(OC(C)C)cc21 (stereo unspecified)
9.38	CCCCC1=C(C(=O)O)[C@@H](c2ccc3c(c2)OCO3)Oc2ccc(OC(C)C)cc21
8.42	CCOc1ccc2c(c1)C(c1ccc(OC)cc1)=C(C(=O)O)C(c1ccc3c(c1)OCO3)O2 (stereo unspecified)
8.49	CC(C)Oc1ccc2c(c1)C(c1ccc3c(c1)OCO3)=C(C(=O)O)C(c1ccc3c(c1)OCO3)O2 (stereo unspecified)
6.46	CCCCOc1ccc2c(c1)C(c1ccc3c(c1)OCO3)=C(C(=O)O)C(c1cccc(OC)c1)O2 (stereo unspecified)
7.77	CCCCOc1ccc2c(c1)C(c1ccc(OC)cc1)=C(C(=O)O)C(c1ccc3c(c1)OCO3)O2 (stereo unspecified)
7.37	CCCOc1ccc2c(c1)C(c1ccc3c(c1)OCO3)=C(C(=O)O)C(c1ccc3c(c1)OCO3)O2 (stereo unspecified)
6.66	CCCOc1ccc2c(c1)C(c1ccc3c(c1)OCO3)=C(C(=O)O)C(c1ccc(OC)cc1)O2 (stereo unspecified)
